Experimental data taken from BindingDB's records for doi:10.1021/jm900106f (St. Jude Children'S Research Hospital, 2009).

Target: T1, Zinc finger protein GLI1 (Homo sapiens, UniProt P08151)
T1 sequence (P08151 whole entry): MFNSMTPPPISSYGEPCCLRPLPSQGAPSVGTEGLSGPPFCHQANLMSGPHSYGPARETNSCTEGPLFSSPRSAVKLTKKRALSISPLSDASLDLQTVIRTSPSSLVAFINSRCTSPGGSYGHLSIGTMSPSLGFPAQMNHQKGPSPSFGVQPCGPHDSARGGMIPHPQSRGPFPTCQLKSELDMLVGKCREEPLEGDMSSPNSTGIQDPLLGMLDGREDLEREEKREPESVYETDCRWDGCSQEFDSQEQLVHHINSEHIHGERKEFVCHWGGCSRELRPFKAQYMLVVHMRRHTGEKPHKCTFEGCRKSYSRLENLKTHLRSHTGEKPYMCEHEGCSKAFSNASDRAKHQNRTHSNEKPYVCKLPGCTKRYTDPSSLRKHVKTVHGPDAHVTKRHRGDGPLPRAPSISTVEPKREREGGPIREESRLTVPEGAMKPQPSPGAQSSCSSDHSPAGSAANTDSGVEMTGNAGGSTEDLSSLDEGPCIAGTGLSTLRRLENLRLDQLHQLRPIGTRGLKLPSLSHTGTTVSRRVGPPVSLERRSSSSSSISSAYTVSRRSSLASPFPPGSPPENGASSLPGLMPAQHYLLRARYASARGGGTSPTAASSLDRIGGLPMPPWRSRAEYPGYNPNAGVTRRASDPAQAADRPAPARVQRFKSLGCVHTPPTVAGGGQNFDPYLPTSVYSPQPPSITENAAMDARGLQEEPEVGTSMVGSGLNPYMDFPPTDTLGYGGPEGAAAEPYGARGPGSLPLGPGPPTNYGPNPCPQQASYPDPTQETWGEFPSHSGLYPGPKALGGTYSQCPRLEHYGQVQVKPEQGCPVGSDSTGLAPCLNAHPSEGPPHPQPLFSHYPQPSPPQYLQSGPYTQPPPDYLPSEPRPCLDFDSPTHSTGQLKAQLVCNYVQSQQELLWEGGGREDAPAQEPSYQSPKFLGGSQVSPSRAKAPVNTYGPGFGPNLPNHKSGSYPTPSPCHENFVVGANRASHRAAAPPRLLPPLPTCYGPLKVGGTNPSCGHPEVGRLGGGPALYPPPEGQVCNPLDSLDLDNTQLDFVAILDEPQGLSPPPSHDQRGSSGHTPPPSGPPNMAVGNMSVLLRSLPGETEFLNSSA
Assay: Inhibition of exogenously transfected human Gli1-mediated transcriptional activity in mouse C3H10T1/2 cells after 24 hrs by luciferase reporter gene assay
Summary of the method: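 They were replated 18 h later, given compound or DMSO 6 h after plating, and exposed for 24 h at 37 °C, 5% CO2. Lysate was read by dual luciferase as firefly/Renilla, triplicate, DMSO = 0%. IC50 came from curve fitting.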

SMILES | IC50 [µM]
C[C@H](C(=O)N(CCc1ccc(O)cc1)CCc1ccc(O)cc1)c1cccc(C(=O)c2ccccc2)c1 [(S)-2-(3-Benzoylphenyl)-N,N-bis(4-hydroxyphenethyl)propanamide] | 9.4
CCCN(CCc1ccc(O)cc1)C(=O)[C@@H](C)c1cccc(C(=O)c2ccccc2)c1 [(S)-2-(3-Benzoylphenyl)-N-(4-hydroxyphenethyl)-N-propylpropanamide] | 6.9
C[C@H](C(=O)NCCc1ccc(O)cc1)c1cccc(C(=O)c2ccccc2)c1 [(S)-2-(3-Benzoylphenyl)-N-(4-hydroxyphenethyl)propanamide] | 11.4
